The values that follow come from article PMC4417838 (International Journal for Parasitology: Drugs and Drug …, 2015).

A short description of data set [1]: Stability observation. In kind it is physicochemical.
Data set [2] relates to P. falciparum strain NF54. Put plainly: Malstat assay, growth inhibition of P. falciparum NF54. In kind it is cell-based, Plasmodium falciparum. Conditions: for Selectivity index SI (NF54): CC50 (MCF7)/IC50 (NF54); for times more potent than tryptanthrin: CQ-sensitive strain; for IC50: Plasmodium falciparum; for gain in activity over the parent compound tryptanthrin: mono-derivatization at position 8, strain not stated.

Data set [3] deals with P. falciparum strain Dd2. Put plainly: Malstat assay, growth inhibition of P. falciparum Dd2. In kind it is cell-based, Plasmodium falciparum. Conditions: for Selectivity index SI (Dd2): CC50 (MCF7)/IC50 (Dd2); for IC50: Plasmodium falciparum, DD2, read-out: Mean IC50 ± SD Dd2.
A short description of data set [4]: MTT cytotoxicity assay. In kind it is cell-based. The settings on record: human, MCF-7 cells.
Data set [5] deals with P. falciparum NF54 mature gametocytes. Put plainly: Exflagellation assay. The settings on record: compound at IC90 concentration, 15 min and 24 h incubation. In kind it is cell-based, Plasmodium falciparum. In short, it runs like this:
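Mature NF54 gametocyte cultures (from day 13) were split into two flasks, one with test compound and one with DMSO only. Aliquots taken after 15 min at 37 °C and after 24 h were activated with xanthurenic acid for 15 min, pelleted, and resuspended in medium containing 100 µM xanthurenic acid. Exflagellation centres were counted in 30 fields relative to the DMSO control. The experiment was run twice, on separately seeded cultures.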

The nature of data set [6]: Solubility in DMSO. The settings on record: organic solvent or mixture. In kind it is physicochemical.
The test system of data set [7] is P. falciparum NF54 gametocytes. Put plainly: Gametocyte toxicity test. In kind it is cell-based, Plasmodium falciparum. The settings on record: nanomolar concentrations, positive control. In short, it runs like this: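 NF54 was seeded at 1–2% parasitemia and 5% hematocrit in RPMI/HEPES/hypoxanthine/bicarbonate with 10% human serum, under 5% O2/5% CO2/90% N2 at 37 °C, with medium changed daily. Stage II gametocytes were plated in triplicate with compound for 48 h, then kept in compound-free medium to day 7. Stage IV–V gametocytes per 1000 erythrocytes were counted on Giemsa smears and normalised to the DMSO control; means were compared by one-way ANOVA with Tukey's test.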

Where [8] appears, read: NF54, read-out: Mean IC50 ± SD NF54.
[9] abbreviates: DD2|NF54, read-out: IC50 (considered not effective).

≈ marks a conversion by molar mass, not a printed value. Entries after “also recorded” stand apart in the source; their conditions may differ. Like-named read-outs stand apart in the source and are kept apart here. Bounds are passed on as bounds.

As for `O=C1c2ccccc2-n2c1nc1ccc([N+](=O)[O-])cc1c2=O` [2-Nitrotryptanthrin], the stability entry in data set [1] is recorded as “highly unstable”.
In general, IC50 refers to the concentration at which inhibition is half-maximal. By CC50 is commonly meant the concentration at which the toxic effect on the cells reaches its halfway point. Read a high CC50 as lower toxicity to the cells. Regarding `O=C1c2cc(Br)ccc2-n2c1nc1cc(Cl)ccc1c2=O` [BT1, 8-Bromo-3-chloro-indolo [2,1-b] quinazoline-6,12-dione], in data set [2], the “Selectivity index SI (NF54)” value turned out to be 66 and the “times more potent than tryptanthrin” value is recorded as “at least 5”. Also, the IC50 in data set [2] (setting [8]) came to 36 ± 17 nM. Further, in data set [3], the “Selectivity index SI (Dd2)” value came to 10 and the IC50 was 238 ± 80 nM. For the same compound, in data set [4], the CC50 is 2380 ± 1 nM.
Regarding `O=C1c2cc(Br)ccc2-n2c1nc1ccc(Cl)cc1c2=O` [BT2, 8-Bromo-2-chloro-indolo [2,1-b] quinazoline-6,12-dione], in data set [2], the “Selectivity index SI (NF54)” value was >2000 and the “times more potent than tryptanthrin” value is reported as “at least 5”. Further, the IC50 in data set [2] (setting [8]) worked out at 36 ± 24 nM. In addition, in data set [3], the “Selectivity index SI (Dd2)” value is on record as >800 and the IC50 stood at 123 ± 62 nM. The cytotoxic concentration (CC50) in data set [4] was > 100000 nM.
For `COc1cc2nc3n(c(=O)c2cc1OC)-c1ccc(Br)cc1C3=O` [BT3, 8-Bromo-2,3-dimethoxy-indolo[2,1-b]quinazoline-6,12-dione], the “Selectivity index SI (NF54)” value in data set [2] is on record as >1000. The IC50 in data set [2] (setting [8]) turned out to be 88 ± 41 nM. For the same compound, in data set [3], the “Selectivity index SI (Dd2)” value is >100 and the IC50 worked out at 761 ± 194 nM. The CC50 in data set [4] is > 100000 nM.
As to `O=C(O)c1ccc2c(=O)n3c(nc2c1)C(=O)c1cc(Br)ccc1-3` [BT4, 8-Bromo-6,12-dioxo-6,12-dihydro-indolo[2,1-b] quinazoline-3-carboxylic acid], the IC50 in data set [2] (setting [9]), in data set [2] (setting [8]) and in data set [3] was > 50000 nM in each case. This compound also had a CC50 in data set [4] of 71000 ± 39700 nM.
On to `COC(=O)c1ccc2c(=O)n3c(nc2c1)C(=O)c1cc(Br)ccc1-3` [BT5, 8-Bromo-6,12-dioxo-6,12-dihydro-indolo[2,1-b] quinazoline-3-carboxylic acid methylester], for which the “Selectivity index SI (NF54)” value in data set [2] worked out at 70.9. For the same compound, the IC50 in data set [2] (setting [8]) came out at 162 ± 93 nM. For the same compound, in data set [3], the “Selectivity index SI (Dd2)” value is reported as 40 and the half-maximal inhibitory concentration (IC50) was 287 ± 24 nM. In data set [4], this compound had a CC50 of 11500 ± 5420 nM.
`CCN(CC)CCCC(C)Nc1ccnc2cc(Cl)ccc12` (stereo not drawn) [CQ, Chloroquine, reference compound]: in data set [2] (CQ-sensitive versus CQ-resistant strain), the “times more potent against CQ-sensitive strain compared with the resistant strain” value is recorded as 13. The half-inhibitory concentration (IC50) in data set [2] (NF54) stood at 20 nM; in data set [2] (setting [8]) it was 21 ± 2 nM; in data set [3], 294 ± 30 nM. For the same compound, the CC50 in data set [4] is > 100000 nM.
With `Cc1ccc2c(c1)C(=O)c1nc3ccccc3c(=O)n1-2` [Compound T1, 8-Methyl-indolo [2,1-b] quinazoline-6,12-dione], in data set [2], the “Selectivity index SI (NF54)” value is recorded as >1000 and the “gain in activity over the parent compound tryptanthrin” value is “approximately three times”. In addition, the IC50 in data set [2] (setting [8]) was 85 ± 37 nM. In data set [3], the “Selectivity index SI (Dd2)” value was >400 and the IC50 was 216 ± 116 nM. Further, in data set [4], the CC50 is > 100000 nM.
For the compound `O=C1c2cc(Br)ccc2-n2c1nc1ccccc1c2=O` [Compound T2, 8-Bromo-indolo [2,1-b] quinazoline-6,12-dione], in data set [2], the “Selectivity index SI (NF54)” value is 129.3 and the “gain in activity over the parent compound tryptanthrin” value is recorded as “approximately three times”. Moreover, the IC50 in data set [2] (setting [8]) turned out to be 81 ± 8 nM. Also, in data set [3], the “Selectivity index SI (Dd2)” value amounted to 110.2 and the IC50 came out at 95 ± 58 nM. Moreover, in data set [4], the CC50 amounted to 10500 ± 1520 nM.
In the case of `Cc1cccc2c1C(=O)c1nc3ccccc3c(=O)n1-2` [Compound T3, 7-Methyl-indolo [2,1-b] quinazoline-6,12-dione], the “Selectivity index SI (NF54)” value in data set [2] was 39.2. Also, in data set [2] (setting [8]), the half-maximal inhibitory concentration (IC50) came out at 450 ± 98 nM. For the same compound, in data set [3], the “Selectivity index SI (Dd2)” value is 29.3 and the IC50 is 602 ± 115 nM. The compound also returned a CC50 in data set [4] of 17600 ± 300 nM.
With `O=C1c2cc([N+](=O)[O-])ccc2-n2c1nc1ccccc1c2=O` [Compound T4, 8-Nitro-indolo [2,1-b] quinazoline-6,12-dione], in data set [2], the “Selectivity index SI (NF54)” value is reported as 45.1 and the “gain in activity over the parent compound tryptanthrin” value was “approximately three times”. Further, the IC50 in data set [2] (setting [8]) is 106 ± 38 nM. In addition, in data set [3], the “Selectivity index SI (Dd2)” value is reported as 29 and the IC50 worked out at 165 ± 55 nM. In data set [4], this compound had a half-maximal cytotoxic concentration (CC50) of 4780 ± 490 nM.
With `O=C1c2cc(F)ccc2-n2c1nc1ccccc1c2=O` [Compound T6, 8-Fluoro-indolo [2,1-b] quinazoline-6,12-dione], in data set [2], the “Selectivity index SI (NF54)” value worked out at 306.5, the “times more potent than tryptanthrin” value is “at least 5” and the “gain in activity over the parent compound tryptanthrin” value is on record as “approximately three times”. The IC50 in data set [2] (setting [8]) came out at 57 ± 10 nM. In data set [3], the “Selectivity index SI (Dd2)” value is recorded as 175.6 and the IC50 came to 100 ± 15 nM. In data set [4], this compound displayed a CC50 of 17500 ± 650 nM.
In the case of `O=C1c2cc(Cl)ccc2-n2c1nc1ccccc1c2=O` [Compound T7, 8-Chloro-indolo [2,1-b] quinazoline-6,12-dione], in data set [2], the “Selectivity index SI (NF54)” value was found to be 286.1 and the “gain in activity over the parent compound tryptanthrin” value was “approximately three times”. Further, the IC50 in data set [2] (setting [8]) amounted to 95 ± 33 nM. In data set [3], the “Selectivity index SI (Dd2)” value is given as 158.5 and the IC50 stood at 172 ± 18 nM. This compound yielded a cytotoxic concentration (CC50) in data set [4] of 27200 ± 6680 nM.
In the case of `O=C1c2ccccc2-n2c1nc1cc(Cl)ccc1c2=O` [Compound T8, 3-Chloro-indolo [2,1-b] quinazoline-6,12-dione], the “reduction of exflagellation of microgametes” value in data set [5] is on record as “neither tryptanthrin nor T8 were able to significantly inhibit the exflagellation; also recorded: no influence on exflagellation”. The “Selectivity index SI (NF54)” value in data set [2] was 186. The IC50 in data set [2] (setting [8]) is 92 ± 3 nM. In data set [3], the “Selectivity index SI (Dd2)” value stood at 103.5 and the IC50 worked out at 165 ± 81 nM. In data set [4], this compound had a CC50 of 17100 ± 4260 nM.
For orientation: solubility means the concentration that dissolves in the medium under given conditions. Regarding `O=C1c2cc([N+](=O)[O-])ccc2-n2c1nc1cc(Cl)ccc1c2=O` [NT1, 3-Chloro-8-nitro-indolo [2,1-b] quinazoline-6,12-dione], in data set [6], the solubility is 10 mM (≈ 3280 µg/mL). In data set [2], the “Selectivity index SI (NF54)” value worked out at 155.9 and the “times more potent than tryptanthrin” value is “at least 5”. Further, the IC50 in data set [2] (NF54) came out at 30 nM. Further, the IC50 in data set [2] (setting [8]) turned out to be 33 ± 4 nM. Also, in data set [3], the “Selectivity index SI (Dd2)” value is 168.7 and the IC50 turned out to be 31 ± 5 nM. The “times more active than tryptanthrin” value in data set [3] (CQ-resistant strain) stood at 3.3. In data set [4], this compound had a CC50 of 5150 ± 110 nM.
`O=C1c2cc([N+](=O)[O-])ccc2-n2c1nc1ccc(Cl)cc1c2=O` [NT2, 2-Chloro-8-nitro-indolo [2,1-b] quinazoline-6,12-dione]: in data set [2], the “Selectivity index SI (NF54)” value was 96.7. Besides, the IC50 in data set [2] (setting [8]) came out at 129 ± 22 nM. Besides, in data set [3], the “Selectivity index SI (Dd2)” value worked out at 136.5 and the IC50 was determined as 91 nM. Also, the CC50 in data set [4] was determined as 12500 ± 230 nM.
For `COc1cc2nc3n(c(=O)c2cc1OC)-c1ccc([N+](=O)[O-])cc1C3=O` [NT3, 2,3-Dimethoxy-8-nitro-indolo [2,1-b] quinazoline-6,12-dione] the same measures were 53.6, 283 ± 93 nM, 113.2, 134 ± 47 nM and 15200 ± 4410 nM.
As to `O=C(O)c1ccc2c(=O)n3c(nc2c1)C(=O)c1cc([N+](=O)[O-])ccc1-3` [NT4, 8-Nitro-6,12-dioxo-6,12-dihydro-indolo[2,1-b]quinazoline-3-carboxylic acid], the IC50 in data set [2] (setting [9]), in data set [2] (setting [8]) and in data set [3] was > 50000 nM each time. Further, the CC50 in data set [4] was > 100000 nM.
With `COC(=O)c1ccc2c(=O)n3c(nc2c1)C(=O)c1cc([N+](=O)[O-])ccc1-3` [NT5, 8-Nitro-6,12-dioxo-6,12-dihydro-indolo[2,1-b] quinazoline-3-carboxylic acid methyl ester], the “Selectivity index SI (NF54)” value in data set [2] came to 71.7. Further, the IC50 in data set [2] (setting [8]) was 167 ± 67 nM. Moreover, in data set [3], the “Selectivity index SI (Dd2)” value was found to be 72.1 and the IC50 amounted to 166 ± 36 nM. The compound further had a 50% cytotoxic concentration (CC50) in data set [4] of 12000 ± 500 nM.
For `O=C1c2cc([N+](=O)[O-])ccc2-n2c1nc1cc(Br)ccc1c2=O` [NT6, 3-Bromo-8-nitro-indolo [2,1-b] quinazoline-6,12-dione] the same measures were 243.3, 72 ± 23 nM, 174, 101 ± 68 nM and 17500 ± 770 nM.
As for `O=C1c2ccccc2-n2c1nc1ccccc1c2=O` [TRYP, indolo-[2,1-b]-quinazoline-6, 12-Dione, reference compound], the IC50 in data set [2] (setting [8]) is 288 ± 87 nM; in data set [3] it was 114 ± 17 nM. In data set [4], the CC50 was found to be 45900 ± 700 nM.
For `CC[C@H](C)[C@H](NC(=O)[C@H]([C@@H](C)CC)N(C)C(C)=O)C(=O)N[C@H](C(=O)N[C@@H](CC(C)C)C(=O)[C@@]1(C)CO1)[C@@H](C)O` [epoxomicin], in data set [7], the “effect on gametocytes in culture” value is given as “fully eliminate the gametocytes”.
